Experiments:
[1] = Drug level in PBS treated with 3-(3-(((2-Amino-9H-purin-6-yl)oxy)methyl)benzyl)-1-(2-chloroethyl)-1-nitrosourea by HPLC-UV analysis; format: physicochemical; conditions: buffer
Summary of the method: (§1)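 Stock dissolved in minimal DMSO, diluted into PBS (pH 7.4) or MEM-EBSS containing 10% FBS plus penicillin/streptomycin to 0.1 mM final. Incubated at 37 °C, with aliquots taken at set times over 8 h and frozen. Medium samples were deproteinized with an equal volume of acetonitrile and centrifuged. Analysis by HPLC-UV on C18, eluting 50% 50 mM ammonium acetate pH 4.5 / 50% methanol at 1.0 mL/min.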

[2] = Retention time of the compound in PBS/MEM-EBSS treated with 3-(3-(((2-Amino-9H-purin-6-yl)oxy)methyl)benzyl)-1-(2-chloroethyl)-1-nitrosourea by HPLC-UV analysis; format: physicochemical; conditions: buffer; summary of the method: as §1
[3] = Drug level in MEM-EBSS treated with 3-(3-(((2-Amino-9H-purin-6-yl)oxy)methyl)benzyl)-1-(2-chloroethyl)-1-nitrosourea by HPLC-UV analysis; format: physicochemical; summary of the method: as §1
[4] = Cytotoxicity against human SF763 cells expressing high level of AGT assessed as cell survival after 24 hrs by CCK8 assay; format: functional, cell-based; conditions: SF763, 24 h
Summary of the method: (§2)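 Glioma cells kept in MEM-EBSS with 10% FBS, 37 °C, 5% CO2. Seeded 5000 cells/well, grown 24 h, then 24 h drug exposure over a range of concentrations. Read-out: CCK8 (10%, 3 h), A450. Survival % = (A_drug−A_blank)/(A_control−A_blank)×100. Mean ± SD of at least three independent experiments. DMSO or ethanol vehicle kept below 0.1%.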

[5] = Induction of dG-dC cross linking in human SF763 cells expressing high level of AGT assessed as level of dG-dC cross link per mg of DNA at 0.4 mM after 12 hrs by HPLC-ESI-MS/MS analysis; format: functional
Summary of the method: (§3)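 SF763 glioma cells (mer+, 119 fmol AGT/10^6 cells) in MEM-EBSS/10% FBS were grown to about 90% confluence and exposed for 12 h. DNA was isolated by proteinase K/RNase/phenol-chloroform, then digested with four enzymes and spiked with 15N3-dG-dC. Isotope-dilution HPLC-ESI-MS/MS; dG-dC given as fmol per mg DNA, with DNA estimated from dGuo content. Mean ± SD of triplicates.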

Calf thymus DNA [6] = experiment: Induction of dG-dC cross linking in calf thymus DNA assessed as level of dG-dC cross link per mg of DNA at 0.4 mM after 12 hrs by HPLC-ESI-MS/MS analysis; format: nucleic-acid assay; conditions: Bos taurus
Summary of the method: (§4)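 CT DNA at 1 mg/mL in buffer (10 mM Tris, 50 mM NaCl, 50 mM Na2HPO4, pH 7.4) was given the compound from a DMSO solution and incubated 12 h at 37 °C. DNA was ethanol-precipitated and digested (DNase I, S1 nuclease, alkaline phosphatase, phosphodiesterase I), with 15N3-dG-dC internal standard at 9.6 nM final. Quantitation by isotope-dilution HPLC-ESI-MS/MS in positive SRM mode. Results given as fmol/mg DNA, mean ± SD of triplicates.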

[7] = Induction of dG-dC cross linking in human SF763 cells expressing high level of AGT assessed as level of dG-dC cross link per mg of DNA at 0.1 mM after 12 hrs by HPLC-ESI-MS/MS analysis; format: functional; summary of the method: as §3
[8] = Half life of compound in PBS by HPLC-UV analysis
Calf thymus DNA [9] = experiment: Induction of dG-dC cross linking in calf thymus DNA assessed as level of dG-dC cross link per mg of DNA at 0.2 mM after 12 hrs by HPLC-ESI-MS/MS analysis; format: nucleic-acid assay; conditions: Bos taurus; summary of the method: as §4
SF-126 = experiment: Potency index, ratio IC50 of ACNU to ratio IC50 of compound for human SF126 cells expressing low level of AGT; format: functional
Calf thymus DNA [10] = experiment: Induction of dG-dC cross linking in calf thymus DNA after 12 hrs by HPLC-ESI-MS/MS analysis; format: nucleic-acid assay; conditions: Bos taurus
Summary of the method: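 Calf thymus DNA at 1 mg/mL in buffer (10 mM Tris, 50 mM NaCl, 50 mM Na2HPO4, pH 7.4) was treated with 0.1, 0.2 or 0.4 mM final for 12 h at 37 °C, then ethanol-precipitated. Digestion with DNase I, S1 nuclease, CIAP and phosphodiesterase I, spiked with 15N3-dG-dC internal standard. Isotope-dilution HPLC-ESI-MS/MS (SRM, positive mode), reported as fmol/mg DNA, mean ± SD of triplicates.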

[11] = Cytotoxicity against human SF126 cells expressing low level of AGT assessed as cell survival after 24 hrs by CCK8 assay; format: functional, cell-based; conditions: SF-126, 24 h; summary of the method: as §2
Calf thymus DNA [12] = experiment: Induction of dG-dC cross linking in calf thymus DNA assessed as level of dG-dC cross link per mg of DNA at 0.1 mM after 12 hrs by HPLC-ESI-MS/MS analysis; format: nucleic-acid assay; conditions: Bos taurus; summary of the method: as §4
[13] = Retention time of the compound in PBS/MEM-EBSS by HPLC-UV analysis; format: physicochemical; conditions: buffer; summary of the method: as §1
[14] = Cytotoxicity against human SF-767 cells expressing moderate level of AGT assessed as cell survival after 24 hrs by CCK8 assay; conditions: SF767, 24 h
[15] = Half life of compound in MEM-EBSS by HPLC-UV analysis in presence of 10% fetal bovine serum; format: physicochemical; conditions: cattle, MEM-EBSS with 10% fetal bovine serum; summary of the method: as §1
[16] = Induction of dG-dC cross linking in human SF763 cells expressing high level of AGT assessed as level of dG-dC cross link per mg of DNA at 0.2 mM after 12 hrs by HPLC-ESI-MS/MS analysis; format: functional; summary of the method: as §3
[17] = Cytotoxicity against human SF-767 cells expressing high level of AGT assessed as cell death after 24 hrs by CCK8 assay; format: functional; summary of the method: as §2
[18] = Cytotoxicity against human SF763 cells expressing high level of AGT assessed as cell death after 24 hrs by CCK8 assay; format: functional; summary of the method: as §2
[19] = Cytotoxicity against human SF126 cells expressing low level of AGT assessed as cell death after 24 hrs by CCK8 assay; format: functional, SF-126; summary of the method: as §2
[20] = Half life of compound in serum containing medium; format: ADME
Summary of the method: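 Compound at 0.1 mM final (from DMSO stock) in MEM-EBSS with 10% FBS, penicillin/streptomycin, incubated 37 °C up to 8 h. Aliquots precipitated with equal volume acetonitrile, centrifuged, supernatant run on HPLC-UV. C18 column, 50% 50 mM ammonium acetate pH 4.5 / 50% methanol, 1.0 mL/min. Half-life read from degradation curve.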

[21] = Cytotoxicity against human SF763 cells expressing high level of AGT assessed as cell survival after 24 hrs by CCK8 assay in presence of O6-BG; format: functional, cell-based; conditions: SF763, 24 h
Summary of the method: (§5)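 Cells were seeded at 5000 cells/well and grown 24 h. They were pretreated 2 h with O6-BG at 20 µM final, then switched to fresh medium holding ACNU or BCNU at various concentrations for 24 h. Read-out: CCK8 (10%, 3 h), absorbance 450 nm. Survival expressed relative to untreated cells after blank subtraction. Mean ± SD, ≥3 independent experiments.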

[22] = Cytotoxicity against human SF-767 cells expressing moderate level of AGT assessed as cell survival after 24 hrs by CCK8 assay in presence of O6-BG; conditions: SF767, 24 h
[23] = Cytotoxicity against human SF126 cells expressing low level of AGT assessed as cell survival after 24 hrs by CCK8 assay in presence of O6-BG; format: functional, cell-based; conditions: SF-126, 24 h; summary of the method: as §5

SMILES | Drug metabolism [1] | Retention_time [2] [min] | Drug metabolism [3] | IC50 [4] [µM] | Activity [5] [fmol] | Activity (Calf thymus DNA [6]) [fmol] | Activity [7] [fmol] | Activity (Calf thymus DNA [9]) [fmol] | IC50 [11] [µM] | Activity (Calf thymus DNA [12]) [fmol] | IC50 [14] [µM] | Activity [16] [fmol] | IC50 [21] [µM] | IC50 [22] [µM] | IC50 [23] [µM] | other results
Nc1nc(OCc2cccc(CN=C=O)c2)c2nc[nH]c2n1 | metabolite_detected | 16.25 | metabolite_detected |  |  |  |  |  |  |  |  |  |  |  |  | 
Nc1nc(OCc2cccc(CNC(=O)N(CCCl)N=O)c2)c2nc[nH]c2n1 |  |  |  | 35 | 787 | 10300 | 267 | 6100 | 50 | 3880 | 25 | 713 |  |  |  | half-life [8]: 30 min; Ratio IC50 (SF-126): >6; Activity (Calf thymus DNA [10]): Dose-dependent effect; Retention_time [13]: 23.93 min; half-life [15]: 18 min
NCc1cccc(COc2nc(N)nc3nc[nH]c23)c1 | metabolite_detected | 13.85 | metabolite_detected |  |  |  |  |  |  |  |  |  |  |  |  | mortality [17]: <3%; mortality [18]: <3%; mortality [19]: <3%
O=NN(CCCl)C(=O)NCCCl [CARMUSTINE] |  |  |  | 100 | 342 | 24300 | 145 | 13600 | 20 | 6160 | 45 | 224 | 55 | 30 | 25 | half-life [20]: 15 min
Cc1ncc(CNC(=O)N(CCCl)N=O)c(N)n1 [NIMUSTINE] |  |  |  | > 1000 | 568 | 34900 | 172 | 16800 | 320 | 8750 | 500 | 447 | 1000 | 400 | 310 | 

Source: ChEMBL document CHEMBL3779845, “Synthesis and antitumor activity evaluation of a novel combi-nitrosourea prodrug: Designed to release a DNA cross-linking agent and an inhibitor of O(6)-alkylguanine-DNA alkyltransferase” (Bioorg Med Chem, 2016)
